Assay results as given in article PMC3680370 (Journal of medicinal chemistry, 2012).

Experiments:
[1] = system: primary cortical cultured neurons; assay: Transient OGD followed by reoxygenation in primary neuronal cultures; assay type: cell-based, rat; conditions: for neuroprotection against OGD: primary neurons, 50 μM
Outline: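 Cortical neurons came from E17 Sprague Dawley rat embryos. They were plated at 3×10^5 cells/cm2 on poly-L-lysine, then kept in serum-free neurobasal/B27 medium. On day 8–10, cultures had 2 h OGD at 37°C (95% N2/5% CO2) in deoxygenated, glucose-free HEPES-buffered salt solution, pH 7.4. They then had 24 h normoxic reoxygenation in fresh medium. Test compound (50 μM) was present throughout. Viability was read by MTT, death by LDH.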

[2] = system: rat primary cortical neurons; assay: NMDA induced cytotoxicity in primary neurons; assay type: cell-based; conditions: NMDA 100 μM; compounds 50 μM
[3] = system: primary cortical cultures; assay type: cell-based, rat; conditions: drug 50 μM; for effect of GABAA blockade by picrotoxin on neuroprotection: picrotoxin 100 μM added 1 h before glutamate 100 μM, MTT at 24 h
Outline: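 Cortical neurons from E17 Sprague Dawley rat embryos, plated at 3×10^5 cells/cm2 on poly-L-lysine and switched to serum-free neurobasal/B27 at 24 h, were used at 10–11 DIV. Picrotoxin 100 μM was given 1 h before glutamate 100 μM, or omitted in a parallel run. Test compound or muscimol (50 μM final) followed 1 h after glutamate. MTT survival at 24 h was normalised to vehicle controls; mean ± SEM, n=6.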

[4] = Brain bioavailability by LC-MS/MS; assay type: in vivo; conditions: mice, 20 min after i.p. administration; for MZ metabolite in the brain after NO-chimera administration: metabolite 22a from 32a, 26 from 28
Outline: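 Male C57BL/6 mice (8–10 weeks, 20–25 g) got one i.p. dose of 4.5 μmol/kg, equimolar with the parent methylthiazole, at 0.1 ml/25 g; four mice per drug. Brains were taken 20 min post-dose and extracted with cold acetonitrile/MeOH (1:1) plus internal standard. After homogenising, 4°C centrifugation and re-extraction, extracts were cleared at −20°C and dried under N2. Analytes were measured by C18 HPLC (formic acid gradient).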

SH-SY5Y cell cultures = assay: Excitotoxic insults; assay type: cell-based, human; conditions: excitotoxic insults including glutamate, NMDA, OGD; data not shown
rabbits = conditions: cited from earlier work
[5] = system: rats with cognitive deficits in the cholinergic systems of the basal forebrain; conditions: cited from earlier work
[6] = Stability of NO-chimera in neutral phosphate buffer; assay type: physicochemical; conditions: for stability in phosphate buffer: phosphate buffer 100 mM, pH 7.4, room temperature, HPLC-UV or LC-MS
Outline: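 NO-chimeras were incubated in 100 mM phosphate buffer, pH 7.4, at room temperature in the HPLC autosampler. Aliquots were injected repeatedly, at intervals set by each compound's stability (about 7 or 67 min). Analysis used reverse-phase C18 HPLC with UV at 254 nm and a water/methanol vs acetonitrile gradient with 0.1% formic acid. Percent remaining was the parent:internal-standard peak-area ratio over the time-zero value.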

4-Butyl-1-[(4-methyl-5-thiazolyl)phenylmethyl]-1H-1,2,3-triazole [5a]
% normalized to CMZ after OGD ([1]; test compounds 50 μM during 2-hour OGD and 24-hour reoxygenation, MTT assay at 24 h normalized to vehicle (0% survival) and CMZ (100% survival), mean ± SEM (n=6)): 26.8 ± 5.2%

Cc1ncsc1C(c1ccccc1)n1cc(-c2cccnc2)nn1 (centres unmarked) [5d, 3-[1-[(4-methyl-5-thiazolyl)phenylmethyl]-1H-1,2,3-triazol-4-yl]pyridine]
neuroprotection against OGD [1]: excellent neuroprotectant | neuroprotection against NMDA induced cytotoxicity [2]: excellent neuroprotectant

Cc1ncsc1C(CO)c1ccccc1 (stereo not drawn) [22a, β-phenyl-4-methyl-5-thiazoleethanol]
effect of GABAA blockade by picrotoxin on neuroprotection [3]: mirrored that by muscimol

Cc1ncsc1C(CO[N+](=O)[O-])c1ccccc1 (stereo not drawn) [32a, β-phenyl-(4-methyl-5-thiazolyl)ethane-1-nitrate]
brain bioavailability of NO-chimera [4]: good brain bioavailability | MZ metabolite in the brain after NO-chimera administration [4]: observed in the brain

Cc1ncsc1CCCl [CMZ, clomethiazole, reference compound]
neuroprotection against NMDA induced cytotoxicity [2]: inhibited reproducibly | neuroprotection in SH-SY5Y cells (SH-SY5Y cell cultures): did not produce robust and reproducible neuroprotection

Cc1ncsc1CCO [HMZ, 5-(2-hydroxyethyl)-4-methylthiazole]
anticonvulsant activity (rabbits): anticonvulsant agent

Cc1ncsc1CCO[N+](=O)[O-] [compound 1]
learning and memory [5]: significantly improved learning and memory

Cc1ncsc1C(c1ccccc1)n1cc(-c2cncc(O)c2)nn1 (centres unmarked) [compound 16, 5-[1-[(4-Methyl-5-thiazolyl)phenylmethyl]-1H-1,2,3-triazol-4-yl]-3-pyridinol]
neuroprotection against OGD [1]: retained neuroprotective efficacy comparable to CMZ

Cc1ncsc1C(CO)n1cc(-c2cccnc2)nn1 (stereo not drawn) [compound 26, [1-[β-(4-Methyl-5-thiazolyl)ethanol]-4-(3-pyridinyl)]-1H-1,2,3-triazole]
effect of GABAA blockade by picrotoxin on neuroprotection [3]: intermediate neuroprotective mechanisms

Cc1ncsc1C(CO[N+](=O)[O-])n1cc(-c2cccnc2)nn1 (stereo not drawn) [compound 28, β-(4-methyl-5-thiazolyl)-[4-(3-pyridinyl)-1H-1,2,3-Triazole-1-ethane]-1-nitrate]
stability in phosphate buffer [6]: stability over 5 days at room temperature | MZ metabolite in the brain after NO-chimera administration [4]: readily detected

Cc1ncsc1C(CO[N+](=O)[O-])n1nncc1-c1cccnc1 (stereo not drawn) [compound 29, β-(4-methyl-5-thiazolyl)-[5-(3-pyridinyl)-1H-1,2,3-Triazole-1-ethane]-1-nitrate]
stability in phosphate buffer [6]: stability over 5 days at room temperature

Cc1ncsc1C(Cc1ccccc1)O[N+](=O)[O-] (stereo not drawn) [compound 33, α-(Phenylmethyl)-(4-methyl-5-thiazolyl)methanenitrate]
stability in phosphate buffer [6]: stability over 5 days at room temperature

Cc1ncsc1C(OC(=O)C1(CO[N+](=O)[O-])CC1)c1ccccc1 (centres unmarked) [compound 36, [1-[(nitrooxy)methyl]cyclopropanecarboxyl]-[(4-methyl-5-thiazolyl)phenylmethyl] ester]
half-life ([6]; phosphate buffer, pH 7.4): ~30 min

Cc1ncsc1C(OCCOCCO[N+](=O)[O-])c1ccccc1 (centres unmarked) [compound 40, 1-nitrooxy-2-[2-[(4-methyl-5-thiazolyl)phenylmethoxy]ethoxy]ethane]
stability in phosphate buffer [6]: stability over 5 days at room temperature

Cc1ncsc1C(OCCOCCO)c1ccccc1 (centres unmarked) [compound 41, [2-[(4-methyl-5-thiazolyl)phenylmethoxy]ethoxy]ethanol]
effect of GABAA blockade by picrotoxin on neuroprotection [3]: intermediate neuroprotective mechanisms

Cc1ncsc1C(NC(=O)OCCCCO[N+](=O)[O-])c1ccccc1 (centres unmarked) [compound 43, N-[(4-Methyl-5-thiazolyl)phenylmethyl]-[4-(nitrooxy)butyl] carbamate]
stability in phosphate buffer [6]: stable

Cc1ncsc1C(NC(=O)C1(CO[N+](=O)[O-])CC1)c1ccccc1 (centres unmarked) [compound 44, N-[(4-methyl-5-thiazolyl)phenylmethyl]-1-[(nitrooxy)methyl]cyclopropanecarboxamide]
stability in phosphate buffer [6]: stable

NCc1cc(O)no1 [muscimol, Muscimol, reference compound]
neuroprotection against glutamate toxicity ([3]; glutamate 100 μM, 24 h, MTT): effective neuroprotection | effect of GABAA blockade by picrotoxin on neuroprotection [3]: lost and reversed
